Screening results deposited in PubChem BioAssay by several laboratories.
A selection: hits, their analogues and other compounds. The true share with any hit is near 2.1%.
beta cell repl: MIN6 beta-cell proliferation induction; 0.29% of 330,000 active; MIN6 cells proliferation, ATPlite luminescence, 48 h; cells starved in 0.2% serum; 100% = growth in 10% serum; proliferation, % at 10 µM; AID 2380;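 active = compounds whose signal lies at least 3.5 SD above the mean of all wells on their plate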
CRFR2-BP ag: agonists of human CRF-binding protein/CRF-R2 receptor complex; HEK293 CRF-R2/CRF-BP, calcium dye fluorescence (FLIPR); percent of saturating CRF peptide response; activation, % at 13.2 µM; 0.46% of 350,000 active; AID 588473;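 active = activation of at least 50%, plus an integration ratio under a set limit after plate pattern correction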
H9c2 protect: modulators protecting cardiomyocytes from myocardial damage. H9c2 cardiomyocytes, H2O2 injury protection, ATPLite, 2 h. protection from H2O2 cell death, % at 20 µM. 0.63% of 360,000 active;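 active = compounds giving at least 50% protection of heart cells from peroxide-induced death in the single-dose screen, raw or plate-pattern-corrected value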
UCH37 DUB inh: human UCH37 deubiquitinating enzyme inhibition; purified proteasome/UCH37, Ub-AMC cleavage fluorescence; inhibition, % (test concentration not listed); 0.33% of 330,000 active;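 active = mean inhibition over replicate wells above about 20%, limit read from the data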
Target sequence (Q9Y5K5 whole entry, looked up): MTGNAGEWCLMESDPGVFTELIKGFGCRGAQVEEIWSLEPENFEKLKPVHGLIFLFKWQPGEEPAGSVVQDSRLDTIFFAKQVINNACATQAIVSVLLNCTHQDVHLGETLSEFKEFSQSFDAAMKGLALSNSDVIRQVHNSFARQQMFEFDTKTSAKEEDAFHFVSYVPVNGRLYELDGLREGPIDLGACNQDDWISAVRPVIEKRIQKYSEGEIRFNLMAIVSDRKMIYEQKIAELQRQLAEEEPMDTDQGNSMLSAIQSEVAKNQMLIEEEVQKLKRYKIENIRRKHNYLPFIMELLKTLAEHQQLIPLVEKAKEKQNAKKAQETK
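Reagent: Ub-AMC substrate; assay system: Proteasome-associated human UCH37 deubiquitinase; controls: no-proteasome and no-compound wells; read-out: % inhibition of Ub-AMC cleavage fluorescence; timing: 30 min preincubation with enzyme, 25 min cleavage at room temperature; signal: AMC fluorescence from Ub-AMC cleavage, excitation 355 nm, emission 460 nm; buffer or medium: Tris-HCl pH 7.4 plus ovalbumin, ATP-MgCl2, DTT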
CRFR2-BP antag: antagonists of CRF-binding protein/CRF-R2 receptor complex; inhibition, % at 11.8 µM; HEK293 CRF-R2/CRF-BP, CRF-induced calcium fluorescence; AID 588475; 0.59% of 350,000 active;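 active = inhibition of the ligand-induced calcium signal above about 50% at the single tested concentration, limit read from the data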
hiPSC survival: hiPSC single-cell survival enhancement | ATPlite luminescence; 100% = ROCK inhibitor wells, 0% = DMSO | survival enhancement, % at 20 µM | 0.044% of 360,000 active | AID 602274; in the data active = survival enhancement above about 18%;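 note: cells exposed to compounds for 16 hours before the ATP read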
Each line names hits and unclear results; the compound was inactive in the other large screens; ! = repeats disagree.

CC1(c2nnc(Cc3ccccc3)o2)CC(c2ccncc2)=NO1 (stereo unspecified)	UCH37 DUB inh 20.7
COc1ccc(C=NNC(=O)c2cccc(NC(=O)c3ccccc3Cl)c2)cc1	none (no result: beta cell repl, CRFR2-BP ag, H9c2 protect, CRFR2-BP antag, hiPSC survival)
NC(=NOC(=O)COc1ccc([N+](=O)[O-])cc1)c1ccncc1	none (no result: beta cell repl, CRFR2-BP ag, H9c2 protect, CRFR2-BP antag, hiPSC survival)
Cc1cc([N+](=O)[O-])nn1CC(=O)NN=Cc1ccccc1O	none (no result: beta cell repl, CRFR2-BP ag, H9c2 protect, CRFR2-BP antag, hiPSC survival)
Cc1cccc(C=NNC(=O)c2sccc2-n2cccc2)c1	none (no result: beta cell repl, CRFR2-BP ag, H9c2 protect, CRFR2-BP antag, hiPSC survival)
Cc1cc(C(=O)NN=Cc2ccc3c(c2)OCO3)c(C)n1-c1ccc(F)cc1	none (no result: beta cell repl, CRFR2-BP ag, H9c2 protect, CRFR2-BP antag, hiPSC survival)
COc1ccccc1-c1cc(NC=O)c2ncc(-c3cccc(C(C)=O)c3)n2c1	H9c2 protect 60.0 (no result: beta cell repl, CRFR2-BP ag, UCH37 DUB inh, CRFR2-BP antag)
COc1ccccc1C=NNS(=O)(=O)c1ccccc1	none (no result: beta cell repl, CRFR2-BP ag, H9c2 protect, CRFR2-BP antag, hiPSC survival)
O=C(NCCc1ccccc1)C(=O)NCC1CCCN1S(=O)(=O)c1ccccc1 (stereo unspecified)	none
Cc1cccc(-c2nc(CS(=O)CC(=O)N3CC(C)CC(C)C3)c(C)o2)c1 (stereo unspecified)	CRFR2-BP antag 55
CCCC(=O)OCCNc1cc(Sc2nccn2C)c2nonc2c1[N+](=O)[O-]	CRFR2-BP antag 52 (no result: beta cell repl)
ON=Cc1cccnc1Sc1ccccc1	none (no result: beta cell repl, CRFR2-BP ag, H9c2 protect, CRFR2-BP antag, hiPSC survival)
Cc1ccc(/C=C2/SC(=S)N(c3ccc(S(=O)(=O)Nc4nccs4)cc3)C2=O)cc1	CRFR2-BP antag 59.4
O=C(C[C@H]1C[C@@H]2c3cc(NS(=O)(=O)c4ccccc4)ccc3O[C@@H]2[C@H](CO)O1)N1CCOCC1	CRFR2-BP antag 51.9 (no result: beta cell repl, UCH37 DUB inh)
CC1(c2nnc(Cc3ccccc3)o2)CC(c2ccc(C#N)cc2)=NO1 (stereo unspecified)	none
O=C(COC(=O)Cc1n[nH]c(=O)c2ccccc12)Nc1ccc(Cl)cn1	H9c2 protect 87.7
Cc1nc2c(C)cccn2c1C(=O)NN=Cc1ccccc1[N+](=O)[O-]	none (no result: beta cell repl, CRFR2-BP ag, H9c2 protect, CRFR2-BP antag, hiPSC survival)
COc1cc(CNc2ccccc2SC)ccc1O	CRFR2-BP antag 55.2
Cc1c(C=NN=C2CCC3C4CCc5cc(O)ccc5C4CCC23C)cnn1C (stereo unspecified)	none (no result: beta cell repl, CRFR2-BP ag, H9c2 protect, CRFR2-BP antag, hiPSC survival)
Cc1ccc(S(=O)(=O)c2cc3ccccc3oc2=Nc2ccc3c(c2)OCCO3)cc1	beta cell repl 0.0
CCOC(=O)c1c(N=Cc2cc(C)ccc2O)sc2c1CCN(C)C2	none (no result: beta cell repl, CRFR2-BP ag, H9c2 protect, CRFR2-BP antag, hiPSC survival)
O=C(COC(=O)C1CC(=O)N(c2ccc3c(c2)OCCO3)C1)NC1CCCc2ccccc21 (stereo unspecified)	UCH37 DUB inh 22.3
O=C(CCC(=O)N1CCN(C2CCCCC2)CC1)Nc1nnc(C(F)(F)F)s1	H9c2 protect 64.7
Cn1c(SCC(=O)N2CCc3ccccc32)nc2cccnc21	none
CC(C)CC(NC(=O)/C(=C/c1ccco1)NC(=O)c1ccc(Br)o1)C(=O)O (stereo unspecified)	CRFR2-BP antag 58.4
COc1ccc(Cl)cc1NC(=O)c1ccoc1C	CRFR2-BP antag 80.3
N#CC1=C(N)NC(SCc2ccc(Cl)cc2)=C(C#N)C12CCCCC2	none
Nc1nonc1-n1nnc(C(=O)NN=Cc2cccc(Cl)c2)c1CN1CCCC1	none (no result: beta cell repl, CRFR2-BP ag, H9c2 protect, CRFR2-BP antag, hiPSC survival)
COc1ccc(C=NNC(=O)c2cc(-c3ccccc3)nc3ccccc23)c(C(=O)O)c1OC	none (no result: beta cell repl, CRFR2-BP ag, H9c2 protect, CRFR2-BP antag, hiPSC survival)
CCCCOC1CC(c2ccc(OCc3ccc(OC)cc3)c(OC)c2)N(C)O1 (stereo unspecified)	CRFR2-BP antag 89.5
Cc1ccc(C2=N/C(=C/N3CCOCC3)C(=O)O2)cc1	UCH37 DUB inh 20.4
C[C@@H]1C[C@@H]2O[C@H]2C=CC=CC(=O)Cc2c(Cl)c(O)cc(O)c2C(=O)O1	none (no result: beta cell repl, CRFR2-BP ag, H9c2 protect, CRFR2-BP antag, hiPSC survival)
CC(=O)Nc1sc2c(c1-c1nc3ccccc3s1)CCN(C(C)C)C2	CRFR2-BP ag 80
COc1ccc(NC(=O)c2cc(-c3ccccn3)nc3ccccc23)cc1S(=O)(=O)N(C)C	H9c2 protect 89.2
C=C(C)C(=O)Nc1cccc(C2=NOC3(C2)C[C@@H](C(N)=O)N(C(=O)c2cc([N+](=O)[O-])cc([N+](=O)[O-])c2C)C3)c1 (stereo partly specified)	none
COCCn1c(=N)c(C(=O)NCc2ccco2)cc2c(=O)n3cc(C)ccc3nc21	CRFR2-BP antag 84
O=C1c2cccnc2Oc2ccc(Cl)cc2N1Cc1ccc(F)cc1	H9c2 protect 63.4
O=C(COC(=O)CCc1ccc(S(=O)(=O)N2CCOCC2)cc1)Nc1ccccc1OC(F)F	CRFR2-BP antag 105.0
COc1ccc(C=NNC(=O)c2c(C)nc3ccc(Br)cn23)cc1	none (no result: beta cell repl, CRFR2-BP ag, H9c2 protect, CRFR2-BP antag, hiPSC survival)
CC(=O)OCC1OC(n2cc(F)c(=O)[nH]c2=O)C(OC(C)=O)C1OC(C)=O (stereo unspecified)	none
COc1cc(C(=O)NN=Cc2ccccc2)c([N+](=O)[O-])c(OC)c1OC	none (no result: beta cell repl, CRFR2-BP ag, H9c2 protect, CRFR2-BP antag, hiPSC survival)
CCOc1ccccc1C(=O)N/N=C/c1cccc2cccnc12	H9c2 protect 86 (no result: UCH37 DUB inh)
CC1(C)Cc2c(C#N)c(NCC3CCCO3)nc(-c3ccco3)c2CO1 (stereo unspecified)	CRFR2-BP antag 103.6, hiPSC survival 19.6
O=C(CCCCCNC(=O)c1ccccc1)NN=Cc1ccccc1O	none (no result: beta cell repl, CRFR2-BP ag, H9c2 protect, CRFR2-BP antag, hiPSC survival)
COc1cc(C=O)ccc1OCCOCCOc1ccc(Cl)cc1Cl	CRFR2-BP antag 69
COc1ccc(C(=O)Nc2cc(C)nn2-c2nc3ccccc3[nH]2)c(OC)c1	H9c2 protect 63.2
Cc1cccc(NC(=O)CCC(=O)N/N=C/c2ccc(O)cc2O)c1	H9c2 protect 69.3 (no result: UCH37 DUB inh)
CSCC[C@H](NC(=O)OC(C)(C)C)C(=O)NN=Cc1cc2ccc(C)cc2nc1Cl	none (no result: beta cell repl, CRFR2-BP ag, H9c2 protect, CRFR2-BP antag, hiPSC survival)
COc1ccc(CCNC(=O)C(=O)NCC2OCCN2S(=O)(=O)c2ccc(Cl)cc2)cc1 (stereo unspecified)	none
Cc1ccc(NC(=S)NCC23C=CC(O2)C2C(=O)N(c4ccc(C)cc4)C(=O)C23)cc1 (stereo unspecified)	none
Cc1nn(CCc2nn[nH]n2)c2nc(-c3ccc(C4CCCCC4)cc3)cc(C(F)(F)F)c12	CRFR2-BP antag 87.2
